Compound activity deposited in PubChem BioAssay by several laboratories.
TNAP inh hiacc = inhibitors of human TNAP at high phosphate acceptor concentration; inhibition, % at 20 µM; 0.03% of 200,000 active; AID 1135; purified TNAP, CDP-star luminescence, 1 M DEA;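 active = over 50% inhibition of tissue-nonspecific alkaline phosphatase at 20 µM in the single-dose screen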
Target sequence (P05186 whole entry, looked up): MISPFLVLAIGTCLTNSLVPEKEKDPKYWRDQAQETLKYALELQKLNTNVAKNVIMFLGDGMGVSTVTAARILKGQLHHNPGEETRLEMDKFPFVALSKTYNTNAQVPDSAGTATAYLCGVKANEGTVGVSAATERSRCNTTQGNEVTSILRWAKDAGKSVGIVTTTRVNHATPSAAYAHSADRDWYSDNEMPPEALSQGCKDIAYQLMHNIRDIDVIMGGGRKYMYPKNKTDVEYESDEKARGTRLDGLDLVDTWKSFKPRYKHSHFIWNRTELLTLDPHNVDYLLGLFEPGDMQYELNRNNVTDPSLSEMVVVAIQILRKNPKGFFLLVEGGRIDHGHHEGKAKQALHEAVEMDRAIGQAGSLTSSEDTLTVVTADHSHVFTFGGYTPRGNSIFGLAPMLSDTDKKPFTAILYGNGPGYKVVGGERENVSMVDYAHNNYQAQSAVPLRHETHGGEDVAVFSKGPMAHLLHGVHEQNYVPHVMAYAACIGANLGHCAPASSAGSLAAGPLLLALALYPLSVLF
TNAP act hiacc = TNAP (human) activation, high acceptor; P05186; purified TNAP, CDP-star luminescence, 1 M DEA, 30 min; stronger effect = higher value; 0 = EDTA background, 1 = DMSO-only activity; activation factor at 20 µM; 200,000 tested, under 10 active;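 active = activation factor at least 2 at 20 µM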
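Assay system: human TNAP; Input: enzyme diluted 1/800 final; Reagent: CDP-star luminogenic substrate at 100 µM final; Timing: 30 min, room temperature; Signal: luminescence; Evaluation: TNAP activation factor scaled between EDTA and DMSO control wells.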
TNAP inh noacc = inhibitors of human TNAP without phosphate acceptor. P05186. purified TNAP, CDP-star luminescence, 30 min. inhibition, % at 20 µM. 0.26% of 200,000 active. AID 1012;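 active = tissue-nonspecific alkaline phosphatase inhibition above about 50% at 20 µM in the single-dose screen, limit read from the data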
ABCG2 inh = blocks JC-1 efflux by human ABCG2 transporter; IgMXP3 cells, flow cytometry; inhibition, % at 6.6 µM; 0.1% of 190,000 active;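 active = inhibition above 80%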
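test system = two drug-resistant human cell lines, ABCG2 and ABCB1 | amount = 3 million cells/mL final, two lines in 1:1 ratio | reagent = JC-1 transporter substrate | doses = one concentration, 6.6 µM final | incubation = 10 min at 25 °C | signal = flow cytometric JC-1 green MFI at 530 nm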
ABCB1 block = inhibitors of human ABCB1 transporter, ABCG2 counter-screen; P08183; CCRF-Adr cells, JC-1 efflux, flow cytometry; inhibition, % at 6.6 µM; 0.067% of 190,000 active; AID 1326; in the data active = inhibition above about 40%;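 note: higher value means more JC-1 retained so stronger ABCB1 efflux block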
ABCB1 single pt = confirmation of human ABCB1 transporter inhibitors, ABCG2 counter-screen; shares compounds with ABCG2 inh; CCRF-Adr cells, JC-1 efflux, flow cytometry; inhibition, % at 6.6 µM; 7% of 270 active; AID 1451;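 active = inhibition of pump activity above 50%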
ABCG2 single pt = inhibits human ABCG2 efflux, confirmed at single point. inhibition, % at 6.6 µM. shares compounds with ABCG2 inh. IgMXP3 cells, JC-1 efflux, flow cytometry. 6% of 270 active;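 active = inhibition above 50%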
IgMXP3 fluor = counter-screen for ABCG2 inhibitors: compound fluorescence in IgMXP3 cells; shares compounds with ABCG2 inh; compound autofluorescence 488/530 nm, flow; stronger effect = higher value; fluorescence at 6.6 µM; 30% of 270 active;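 active = fluorescence in ABCG2-expressing cells above the plate's control-well mean plus 3 SD, cut at about 15 in these data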
CCRF autofluor = CCRF-Adr autofluorescence flag for ABCB1 confirmation. shares compounds with ABCG2 inh. CCRF-Adr cells, compound autofluorescence 488/530 nm, flow cytometry; stronger effect = higher value. fluorescence at 6.6 µM. 30% of 270 active. AID 1483;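 active = fluorescence beyond the plate control mean plus 3 SD, with a fluorescence-to-maximum score over 2, cut at about 25 in these data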
Of the large screens only hits and unclear results are named; the others gave an inactive call (follow-up assays come after a bar, where shown). Shown are actives, neighbours in structure and some others; about 0.41% of the full set was active somewhere.

CC(NCc1ccc(F)cc1)C(=O)Nc1cc(S(=O)(=O)N2CCCCC2)ccc1Cl (stereo not given)	none
COc1cc(/C=C2\CC/C(=C\c3cc(OC)c(OC)c(OC)c3)C2=O)cc(OC)c1OC	none
Cc1nn(-c2ccccc2)c(C)c1/C=N/NC(=O)c1cc(-c2ccc(Br)s2)[nH]n1	none
CCN1/C(=C/c2ccc3cc(C)ccc3[n+]2CC)Sc2cc(C)ccc21	ABCG2 inh active | ABCB1 single pt 114.2 | ABCG2 single pt inactive | IgMXP3 fluor 118 | CCRF autofluor 187
O=C(NCC1OCCc2ccccc21)c1ccc(NC(=O)c2ccccc2Cl)cc1 (stereo not given)	none
Cc1ccc(C)c(NC(=O)/C(C#N)=C/c2ccc(Sc3nncn3C)c([N+](=O)[O-])c2)c1	none
CCN(CCCNC(=O)CCc1nc(-c2ccc(C)cc2)no1)c1cccc(C)c1	ABCG2 inh 83 | ABCB1 single pt inactive | ABCG2 single pt inactive | IgMXP3 fluor inactive | CCRF autofluor inactive
O=[N+]([O-])c1ccc(N2CCN(c3ccccc3F)CC2)c(S(=O)(=O)N2CCOCC2)c1	none (no result: ABCG2 inh, ABCB1 block) | ABCB1 single pt inactive | ABCG2 single pt inactive | IgMXP3 fluor inactive | CCRF autofluor inactive
Cc1cc(NC(=O)C(C)C)n(-c2nc3ccccc3s2)n1	ABCG2 inh 81.0 | ABCB1 single pt inactive | ABCG2 single pt inactive | IgMXP3 fluor inactive | CCRF autofluor inactive
Cc1cc(C)c(C(=O)COC(=O)CCNS(=O)(=O)c2c(Cl)cccc2Cl)cc1C	ABCG2 inh 97 | ABCB1 single pt inactive | ABCG2 single pt inactive | IgMXP3 fluor inactive | CCRF autofluor inactive
Cc1cc2cc(CNC(=S)NC3CCCCC3)ccc2n1C	none
CSC1=NSC2=NC(=O)/C(=C\c3cccs3)C(=N)N12	none
CN(C)c1ccc(NC(=O)CSc2nc3ccccc3c(=O)n2C2CCCCC2)cc1	none
COc1ccccc1NCC(=O)n1nc(C)cc1C	none
CCSc1nc2cc(OC)c(OC)cc2c(=O)n1CCc1ccccc1	none | ABCB1 single pt inactive | ABCG2 single pt inactive | IgMXP3 fluor inactive | CCRF autofluor inactive
CCOC(=O)c1c(C)nc2ccccc2c1-c1ccccc1	none
CCn1c(C)nc2cc(C(=O)N/N=C/c3cccc(O)c3O)ccc21	none
COc1cc(CC(=O)Nc2ccccc2N2CCCCC2)cc(OC)c1OC	none
COc1ccc(/C=N/Nc2cc(=O)n(C)c(=O)n2C)cc1OC	ABCG2 inh 88 | ABCB1 single pt inactive | ABCG2 single pt inactive | IgMXP3 fluor 23 | CCRF autofluor inactive
Cc1cc(C)n(-c2ccc(Cl)c(C(=O)Nc3cc(C(F)(F)F)ccc3Cl)n2)n1	ABCG2 inh 116 | ABCB1 single pt inactive | ABCG2 single pt inactive | IgMXP3 fluor inactive | CCRF autofluor inactive
NS(=O)(=O)c1ccc(CNC(=O)/C=C/c2ccccc2[N+](=O)[O-])cc1	TNAP inh noacc 62
COc1cc(/C=N/NC(=O)c2ccccc2)ccc1O	none
FC(F)(F)c1cnc2c(-c3ccccc3)n[nH]c2c1	TNAP inh noacc 81
COCCCn1c(SCC(=O)Nc2sc3c(c2C#N)CCCC3)nnc1-c1ccncc1	TNAP inh hiacc 55.2
CC(C)CSC1=NSC2=NC(=O)/C(=C\c3cccs3)C(=N)N12	none
CCOc1ccc(-c2n[nH]c(C(=O)NN)c2C)cc1	TNAP inh noacc 82.3
COc1cccc(NC(=O)Nc2ccncc2)c1	ABCB1 block 44 | ABCB1 single pt inactive | ABCG2 single pt inactive | IgMXP3 fluor inactive | CCRF autofluor inactive
CCN(CC)S(=O)(=O)c1ccc(OC)c(NC(=O)c2cccc(C)c2[N+](=O)[O-])c1	ABCG2 inh 88 | ABCB1 single pt inactive | ABCG2 single pt inactive | IgMXP3 fluor inactive | CCRF autofluor inactive
CCOC(=O)c1c(C)nc(SC)c(C#N)c1-c1ccccc1	ABCG2 inh 85 | ABCB1 single pt inactive | ABCG2 single pt inactive | IgMXP3 fluor inactive | CCRF autofluor inactive
COc1ccc2cc3cc(C(=O)Nc4ccccc4N4CCN(C)CC4)oc3nc2c1	ABCB1 block 47 | ABCB1 single pt inactive | ABCG2 single pt inactive | IgMXP3 fluor inactive | CCRF autofluor inactive
COc1ccccc1NC(=O)CC1S/C(=N/N=C2\CCCc3ccccc32)NC1=O (stereo not given)	none
COc1ccc(C2Nc3ccccc3C(=O)N2O)cc1CN1CCOCC1 (stereo not given)	none
CCCCn1c(SCC(=O)c2ccccc2)nc2ccsc2c1=O	none
COCCn1c(SCC(=O)N2CCc3ccccc3C2)nc2cc(Cl)ccc2c1=O	none | ABCB1 single pt inactive | ABCG2 single pt inactive | IgMXP3 fluor inactive | CCRF autofluor inactive
COc1ccc(S(=O)(=O)c2cnc3ccc(OC)cc3c2N2CCC3(CC2)OCCO3)cc1	ABCG2 inh 92.3 | ABCB1 single pt inactive | ABCG2 single pt inactive | IgMXP3 fluor inactive | CCRF autofluor inactive
COc1ccc(-c2cc(N3C(=O)Nc4ccccc4N3O)n[nH]2)cc1OC	none
N#Cc1ccc(-c2ccc(OCC(=O)NCCc3ccccc3)cc2)cc1	ABCG2 inh 82.1 | ABCB1 single pt inactive | ABCG2 single pt inactive | IgMXP3 fluor inactive | CCRF autofluor 31.4
COc1ccc(CCNC(=O)COc2ccc(-c3ccc(C#N)cc3)cc2)cc1	none
CCOC(=O)C1=C(O)/C(=C/c2ccc(OCC(=O)O)c(OCC)c2)SC1=Nc1ccccc1	none
CC1=Nn2c(nnc2-c2cc(-c3ccccc3)n[nH]2)SC1	TNAP inh noacc 50.7
COc1ccc(C)cc1S(=O)(=O)Nc1cccnc1	TNAP inh hiacc 64.4, TNAP inh noacc 85.0
Fc1ccc(-c2cc(C(F)(F)F)nc(NCc3cccs3)n2)cc1	none
CN(C)c1ccc(/C=C/C(=O)c2cccc(Br)c2)cc1	none | ABCB1 single pt inactive | ABCG2 single pt inactive | IgMXP3 fluor 19 | CCRF autofluor 103
CC(C)Cc1cc(C(=O)N2CCC(N3CCC(C(=O)N4CCOCC4)CC3)CC2)n[nH]1	TNAP inh noacc 88
Nc1n[nH]c(-c2ccc(Br)cc2)c1Cl	TNAP inh noacc 81
COc1cc(/C=N/NC(=O)c2cc(C34CC5CC(CC(C5)C3)C4)[nH]n2)ccc1O	TNAP inh noacc 54.4
CCOc1ccc(OCC)c(NC(=O)CN2CCN(c3cccc(C)c3)C(C)C2)c1 (stereo not given)	none
CCCOC(=O)c1cccc(NC(=O)COc2ccc([N+](=O)[O-])cc2)c1	ABCB1 block 63
Cc1ccc(S(=O)(=O)N/N=C/c2ccc(O)c(O)c2)cc1[N+](=O)[O-]	TNAP inh noacc 67.1
COCCNC(=O)CSc1nc2cc(OC)c(OC)cc2c(=O)n1CCC1=CCCCC1	ABCG2 inh 88 | ABCB1 single pt inactive | ABCG2 single pt inactive | IgMXP3 fluor inactive | CCRF autofluor inactive
O=C(NCCc1ccncc1)Nc1cccc(Cl)c1	none
O=c1c(-c2ccccc2)n[nH]c2ccccc12	none
COc1cc(/C=C2\CCc3ccccc3C2=O)cc(OC)c1OC	none
CN(C)C(=O)c1nnsc1Sc1ccc(Cl)cc1	none
CCCCN1/C(=C/c2ccc3ccccc3[n+]2CC)Sc2ccccc21	ABCG2 inh 121.3 | ABCB1 single pt 72.7 | ABCG2 single pt inactive | IgMXP3 fluor 256 | CCRF autofluor 337
CN(C(=O)c1cc2ccccc2oc1=O)C1(C)CCS(=O)(=O)C1 (stereo not given)	none
